Reference: PMC6220894 (Food and chemical toxicology : an international journal …, 2018)
Where two headings read alike, the source gives them in different places.

What was measured:
[1] = system: memory deficits; details: mouse model of Alzheimer's disease; ref Davies et al., 2011; cited from earlier work
[2] = Stability in human whole blood; type: in vitro ADME; details: 37°C, no increase in salicylic acid
[3] = Stability in rabbit plasma; type: in vitro ADME
[4] = system: plasma protein; details: human plasma, mean ± SE
[5] = system: Salmonella typhimurium TA 1537; experiment: Ames bacterial reverse mutation assay, plate incorporation method; type: cell-based
[6] = system: Salmonella typhimurium TA 1535; type: cell-based; details: pre-incubation
[7] = ref Davies et al., 2002; Zagol-Ikapitte et al., 2010a; cited from earlier work
[8] = system: Salmonella typhimurium TA 100; type: cell-based; details: plate incorporation
[9] = system: cryopreserved human hepatocytes; experiment: Cytotoxicity; type: cell-based; details: 72 hours
Method in brief: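 Cryopreserved hepatocytes from three donors (1 male, 2 female, Caucasian, 43–59 y) were thawed, plated at 0.15 million cells/well on collagen-coated plates at 37°C in 5% CO2, medium-changed after 2–4 h attachment, and recovered overnight. Cells were exposed to 0.3, 3 or 30 µM test compound or 0.1% DMSO vehicle for 72 h, with medium renewed daily. MTS conversion to formazan was then read, in triplicate.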

[10] = +S9, 0.05 mg/plate as printed (third dose row)
[11] = −S9, 0.05 mg/plate as printed (third dose row)

CC(=O)O.NCc1ccccc1O [2-HOBA, 2-Hydroxybenzylamine acetate]
memory deficits [1]: protection from memory deficits
metabolism in whole blood [2]: some 2-HOBA metabolism was observed
fraction metabolized ([3]; within 30 min): more than 60%
fraction metabolized ([3]; within 2 hours): nearly all
fb (bound fraction) ([4]; 1 µM): 0.079 ± 0.023
fb (bound fraction) ([4]; 10 µM): 0.140 ± 0.022
Mean plate counts (revertant colonies) ([5]; +S9, 0.05 mg/plate): 6.3±0.6
Mean plate counts (revertant colonies) [5, 10]: 6.3±0.6
Mean plate counts (revertant colonies) ([5]; +S9, 0.15 mg/plate): 6.3±1.5
Mean plate counts (revertant colonies) ([5]; +S9, 1.5 mg/plate): 6.0±1.0
Mean plate counts (revertant colonies) ([5]; +S9, 5 mg/plate): 6.3±1.5
Change in revertant colony counts vs negative control (mutagenicity) ([5]; +S9 and −S9, all dose levels): No changes in revertant colony counts were observed
Mean plate counts (revertant colonies) ([5]; −S9, 0.05 mg/plate): 5.0±1.0
Mean plate counts (revertant colonies) [5, 11]: 5.3±0.6
Mean plate counts (revertant colonies) ([5]; −S9, 0.15 mg/plate): 5.0±0.0
Mean plate counts (revertant colonies) ([5]; −S9, 1.5 mg/plate): 5.7±1.2
Mean plate counts (revertant colonies) ([5]; −S9, 5 mg/plate): 6.0±1.0
Mean plate counts (revertant colonies) ([6]; +S9, 0.05 mg/plate): 12.0±2.0
Mean plate counts (revertant colonies) ([6]; +S9, 0.15 mg/plate): 12.0±1.0
Mean plate counts (revertant colonies) ([6]; +S9, 0.5 mg/plate): 14.3±2.1
Mean plate counts (revertant colonies) ([6]; +S9, 1.5 mg/plate): 12.3±0.6
Mean plate counts (revertant colonies) ([6]; +S9, 5 mg/plate): 11.7±2.1
Change in revertant colony counts vs negative control (mutagenicity) ([6]; +S9 and −S9, all dose levels): No changes in revertant colony counts were observed
Mean plate counts (revertant colonies) ([6]; −S9, 0.05 mg/plate): 12.7±1.5
Mean plate counts (revertant colonies) [6, 11]: 12.0±1.0
Mean plate counts (revertant colonies) ([6]; −S9, 0.15 mg/plate): 11.7±1.5
Mean plate counts (revertant colonies) ([6]; −S9, 1.5 mg/plate): 11.3±1.5
Mean plate counts (revertant colonies) ([6]; −S9, 5 mg/plate): 12.0±1.7
γKA scavenging rate relative to the rate of formation of γKA protein adducts [7]: 980 fold
Mean plate counts (revertant colonies) ([8]; +S9, 0.05 mg/plate): 106.3±1.5
Mean plate counts (revertant colonies) [8, 10]: 96.3±5.1
Mean plate counts (revertant colonies) ([8]; +S9, 0.15 mg/plate): 104.7±8.1
Mean plate counts (revertant colonies) ([8]; +S9, 1.5 mg/plate): 106.7±6.1
Mean plate counts (revertant colonies) ([8]; +S9, 5 mg/plate): 101.3±4.2
Change in revertant colony counts vs negative control (mutagenicity) ([8]; +S9 and −S9, all dose levels): No changes in revertant colony counts were observed
Mean plate counts (revertant colonies) ([8]; −S9, 0.05 mg/plate): 90.3±1.5
Mean plate counts (revertant colonies) [8, 11]: 100.0±9.2
Mean plate counts (revertant colonies) ([8]; −S9, 0.15 mg/plate): 105.3±8.3
Mean plate counts (revertant colonies) ([8]; −S9, 1.5 mg/plate): 101.3±3.2
Mean plate counts (revertant colonies) ([8]; −S9, 5 mg/plate): 100.7±2.1
% formazan absorbance relative to vehicle ([9]; all concentrations (0.3, 3, 30 µM), any donor): ≥ 94%
Formazan absorbance ([9]; donor 1, 0.3 µM): 0.82
Formazan absorbance (% of vehicle) ([9]; donor 1, 0.3 µM): 117 % of vehicle
Formazan absorbance ([9]; donor 1, 3 µM): 0.81
Formazan absorbance (% of vehicle) ([9]; donor 1, 3 µM): 115 % of vehicle
Formazan absorbance ([9]; donor 1, 30 µM): 0.75
Formazan absorbance (% of vehicle) ([9]; donor 1, 30 µM): 107 % of vehicle
Formazan absorbance ([9]; donor 2, 0.3 µM): 0.37
Formazan absorbance (% of vehicle) ([9]; donor 2, 0.3 µM): 94 % of vehicle
Formazan absorbance ([9]; donor 2, 3 µM): 0.38
Formazan absorbance (% of vehicle) ([9]; donor 2, 3 µM): 96 % of vehicle
Formazan absorbance ([9]; donor 2, 30 µM): 0.39
Formazan absorbance (% of vehicle) ([9]; donor 2, 30 µM): 100 % of vehicle
Formazan absorbance ([9]; donor 3, 0.3 µM): 0.64
Formazan absorbance (% of vehicle) ([9]; donor 3, 0.3 µM): 99 % of vehicle
Formazan absorbance ([9]; donor 3, 3 µM): 0.66
Formazan absorbance (% of vehicle) ([9]; donor 3, 3 µM): 102 % of vehicle
Formazan absorbance ([9]; donor 3, 30 µM): 0.67
Formazan absorbance (% of vehicle) ([9]; donor 3, 30 µM): 104 % of vehicle
Formazan absorbance ([9]; mean of 3 donors, 0.3 µM): 0.61
Formazan absorbance (% of vehicle) ([9]; mean of 3 donors, 0.3 µM): 103 % of vehicle
Formazan absorbance ([9]; mean of 3 donors, 3 µM): 0.62
Formazan absorbance (% of vehicle) ([9]; mean of 3 donors, 3 µM): 104 % of vehicle
Formazan absorbance ([9]; mean of 3 donors, 30 µM): 0.61
Formazan absorbance (% of vehicle) ([9]; mean of 3 donors, 30 µM): 103 % of vehicle
